What was measured:
Matrilysin = molecular target: T1, Matrilysin (Homo sapiens, UniProt P09237); assay: Inhibition of human recombinant MMP7 using MCA-Pro-Leu-Gly-Leu-Dpa-Ala-Arg-NH2.AcOH as substrate preincubated for 10 mins measured by fluorescence analysis
T1 sequence (P09237 whole entry): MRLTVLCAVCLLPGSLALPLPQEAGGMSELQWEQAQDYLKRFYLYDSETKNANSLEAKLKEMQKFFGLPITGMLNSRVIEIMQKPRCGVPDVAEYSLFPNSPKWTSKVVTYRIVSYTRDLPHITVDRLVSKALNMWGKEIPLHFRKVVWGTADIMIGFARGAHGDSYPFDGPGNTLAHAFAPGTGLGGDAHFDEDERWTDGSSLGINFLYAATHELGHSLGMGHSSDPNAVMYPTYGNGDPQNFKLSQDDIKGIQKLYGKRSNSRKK
Outline: (§1)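 Catalytic domains of recombinant human MMPs were assayed with fluorogenic OmniMMP substrate in 50 mM Tris-HCl pH 7.5, 150 mM NaCl, 5 mM CaCl₂, 0.05% Brij-35. Enzyme was 1–10 nM and substrate 4–10 μM, optimized per assay. Enzyme was preincubated 10 min with varying inhibitor concentrations, and IC50 was calculated from runs done at least in duplicate.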

[1] = molecular target: Matrix metalloproteinase-14 (Homo sapiens, UniProt P50281); assay: Inhibition of human recombinant MMP14 using MCA-Pro-Leu-Gly-Leu-Dpa-Ala-Arg-NH2.AcOH as substrate preincubated for 10 mins measured by fluorescence analysis; outline: as §1
Plasma [2] = assay: Drug uptake in Sprague-Dawley rat plasma at 0.5 mg/kg, ia measured after 8 weeks; format: ADME, organism-based; set-up: dose 0.5 mg/kg; conditions: in vivo, other, 1344 h, BLD = below limit of detection
Rattus norvegicus [3] = species: Rattus norvegicus; assay: Chondroprotective activity in Sprague-Dawley rat cartilage assessed as inhibition of MMP13-mediated C1,C2 release at 0.5 mg/joint, ia measured on day 7 by ELISA; format: functional
Outline: (§2)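 Male Sprague-Dawley rats (175−200 g, three per group) received one IA injection of 50 μL PBS holding 10 mg/mL suspension (sonicated, vortexed) into right knee. They were killed at 1, 7, 14 or 21 days, and tibial cartilage was collected. Cartilage was then challenged with 10 μg/mL APMA-activated human MMP-13 for 24 h at 37 °C in Tris pH 7.5. The reaction was stopped with 10 mM EDTA, and released C1,2C was measured by ELISA. Vehicle cartilage incubated with or without MMP-13 defined 100% and 0%.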

Interstitial collagenase = molecular target: T2, Interstitial collagenase (Homo sapiens, UniProt P03956); assay: Inhibition of human recombinant MMP1 using MCA-Pro-Leu-Gly-Leu-Dpa-Ala-Arg-NH2.AcOH as substrate preincubated for 10 mins measured by fluorescence analysis; outline: as §1
T2 sequence (P03956 whole entry): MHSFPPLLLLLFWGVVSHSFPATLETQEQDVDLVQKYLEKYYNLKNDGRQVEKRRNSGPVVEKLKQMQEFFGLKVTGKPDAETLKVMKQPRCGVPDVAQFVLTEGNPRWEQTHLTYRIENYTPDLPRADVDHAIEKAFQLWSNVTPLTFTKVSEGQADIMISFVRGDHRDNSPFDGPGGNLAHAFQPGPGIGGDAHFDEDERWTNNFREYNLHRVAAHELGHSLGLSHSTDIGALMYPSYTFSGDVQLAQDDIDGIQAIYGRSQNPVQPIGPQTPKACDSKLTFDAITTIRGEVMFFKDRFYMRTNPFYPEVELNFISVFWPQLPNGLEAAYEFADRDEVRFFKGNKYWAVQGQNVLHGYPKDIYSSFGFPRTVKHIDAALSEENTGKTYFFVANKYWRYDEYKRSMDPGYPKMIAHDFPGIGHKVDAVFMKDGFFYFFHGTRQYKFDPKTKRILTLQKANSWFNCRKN

[4] = Metabolic stability in rat microsomes assessed as unmetabolized compound after 60 mins; format: ADME, Microsome; conditions: read-out: Stability
Collagenase 3 = Collagenase 3 (Homo sapiens, UniProt P45452); assay: Inhibition of human recombinant MMP13 using MCA-Pro-Cha-Gly-Nva-His-Ala-Dpa-NH2 as substrate preincubated for 10 mins measured by fluorescence analysis
Outline: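 Catalytic domain of recombinant human MMP-13 was assayed with fluorogenic substrate in 50 mM Tris-HCl pH 7.5, 150 mM NaCl, 5 mM CaCl₂, 0.05% Brij-35. Enzyme was 1–10 nM and substrate 4–10 μM. It was preincubated 10 min with varying inhibitor concentrations, and IC50 came from at least duplicate runs.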

[5] = molecular target: T3, A disintegrin and metalloproteinase with thrombospondin motifs 4 (Homo sapiens, UniProt O75173); assay: Inhibition of human recombinant aggrecanase 1 using aggrecan-IGD as substrate measured after 15 mins by ELISA
T3 sequence (O75173 whole entry): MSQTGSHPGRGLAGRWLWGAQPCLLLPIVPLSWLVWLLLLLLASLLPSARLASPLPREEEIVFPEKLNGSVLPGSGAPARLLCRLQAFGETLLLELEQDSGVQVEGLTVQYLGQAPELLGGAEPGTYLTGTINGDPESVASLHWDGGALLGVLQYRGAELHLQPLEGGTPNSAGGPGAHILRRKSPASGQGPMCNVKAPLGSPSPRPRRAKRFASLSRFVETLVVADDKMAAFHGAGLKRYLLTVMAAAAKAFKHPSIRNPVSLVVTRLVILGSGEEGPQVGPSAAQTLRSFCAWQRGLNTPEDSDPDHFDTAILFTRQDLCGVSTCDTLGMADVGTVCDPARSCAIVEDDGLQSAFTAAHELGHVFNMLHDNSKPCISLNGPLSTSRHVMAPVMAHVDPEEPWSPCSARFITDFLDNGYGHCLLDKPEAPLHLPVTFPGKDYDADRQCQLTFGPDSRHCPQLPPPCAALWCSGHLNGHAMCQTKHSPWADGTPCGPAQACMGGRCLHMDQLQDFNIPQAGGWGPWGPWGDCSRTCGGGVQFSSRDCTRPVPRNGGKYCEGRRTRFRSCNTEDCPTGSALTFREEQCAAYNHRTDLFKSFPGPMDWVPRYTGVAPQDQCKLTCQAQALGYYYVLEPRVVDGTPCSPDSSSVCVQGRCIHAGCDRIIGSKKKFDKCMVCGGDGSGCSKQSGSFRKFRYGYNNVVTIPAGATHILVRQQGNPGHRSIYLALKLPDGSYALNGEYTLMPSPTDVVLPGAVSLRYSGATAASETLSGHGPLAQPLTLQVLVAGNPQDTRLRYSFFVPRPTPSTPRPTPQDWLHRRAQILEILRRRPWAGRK
Outline: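 Aggrecanase-1 was run in 50 mM Tris-HCl pH 7.5, 150 mM NaCl, 5 mM CaCl₂, 0.05% Brij-35, with 100 nM recombinant human aggrecan interglobular domain as substrate, for 15 min at 37 °C. The reaction was stopped with EDTA, and ARGSVIL neoepitopes were quantified by ELISA.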

[6] = Metabolic stability in human microsomes assessed as unmetabolized compound after 60 mins; format: ADME, Microsome; conditions: read-out: Stability
Rattus norvegicus [7] = species: Rattus norvegicus; assay: Toxicity in Sprague-Dawley rat assessed as ability to use limbs at 0.5 mg/joint measured on day 56; format: organism-based; conditions: in vivo, other
Rattus norvegicus [8] = assay: Toxicity in Sprague-Dawley rat assessed as adverse effects at 0.5 mg/kg, ia measured after 3 weeks; format: organism-based; set-up: dose 0.5 mg/kg; conditions: in vivo, other, 504 h
[9] = Drug uptake in Sprague-Dawley rat cartilage at 0.5 mg/joint measured after 21 days; format: ADME, tissue-based, Cartilage tissue; conditions: read-out: Drug uptake
Neutrophil collagenase = Neutrophil collagenase (Homo sapiens, UniProt P22894); assay: Inhibition of human recombinant MMP8 using MCA-Pro-Leu-Gly-Leu-Dpa-Ala-Arg-NH2.AcOH as substrate preincubated for 10 mins measured by fluorescence analysis; outline: as §1
Chain of Neutrophil collagenase (P22894 whole entry): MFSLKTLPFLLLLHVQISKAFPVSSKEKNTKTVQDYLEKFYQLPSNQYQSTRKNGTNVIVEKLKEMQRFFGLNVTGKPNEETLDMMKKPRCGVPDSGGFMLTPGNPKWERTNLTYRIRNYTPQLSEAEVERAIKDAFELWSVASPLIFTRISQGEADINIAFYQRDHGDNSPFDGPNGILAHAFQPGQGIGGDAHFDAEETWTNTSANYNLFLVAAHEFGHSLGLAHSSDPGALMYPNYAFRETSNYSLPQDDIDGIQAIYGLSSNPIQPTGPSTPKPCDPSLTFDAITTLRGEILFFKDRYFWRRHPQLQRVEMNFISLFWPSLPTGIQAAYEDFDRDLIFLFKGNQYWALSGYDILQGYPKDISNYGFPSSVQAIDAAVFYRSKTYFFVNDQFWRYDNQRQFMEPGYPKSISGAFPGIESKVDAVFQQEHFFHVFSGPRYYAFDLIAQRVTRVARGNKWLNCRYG

Plasma [10] = assay: Drug uptake in Sprague-Dawley rat plasma at 0.5 mg/joint measured after 8 weeks; format: ADME, cell-free; conditions: other, 1344 h, BLD = below limit of detection
[11] = molecular target: Macrophage metalloelastase (Homo sapiens, UniProt P39900); assay: Inhibition of human recombinant MMP12 using MCA-Pro-Leu-Gly-Leu-Dpa-Ala-Arg-NH2.AcOH as substrate preincubated for 10 mins measured by fluorescence analysis; outline: as §1
Chain of Macrophage metalloelastase (P39900 whole entry): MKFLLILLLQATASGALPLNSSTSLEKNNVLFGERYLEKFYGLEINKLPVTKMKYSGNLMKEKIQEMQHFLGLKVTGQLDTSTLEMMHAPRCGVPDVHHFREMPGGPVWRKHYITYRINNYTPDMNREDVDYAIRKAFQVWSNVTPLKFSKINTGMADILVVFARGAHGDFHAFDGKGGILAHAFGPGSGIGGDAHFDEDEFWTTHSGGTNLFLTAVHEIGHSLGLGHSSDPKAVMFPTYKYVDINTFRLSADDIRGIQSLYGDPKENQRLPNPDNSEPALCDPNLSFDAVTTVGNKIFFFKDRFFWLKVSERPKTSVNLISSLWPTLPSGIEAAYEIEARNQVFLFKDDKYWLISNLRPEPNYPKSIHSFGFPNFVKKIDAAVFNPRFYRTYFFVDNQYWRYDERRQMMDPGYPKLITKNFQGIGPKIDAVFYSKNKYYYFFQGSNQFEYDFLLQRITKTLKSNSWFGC

Rattus norvegicus [12] = assay: Toxicity in Sprague-Dawley rat assessed as joint irritation at 0.5 mg/kg, ia measured after 3 weeks; format: organism-based; set-up: dose 0.5 mg/kg; conditions: in vivo, other, 504 h
[13] = molecular target: Matrix metalloproteinase-9 (Homo sapiens, UniProt P14780); assay: Inhibition of human recombinant MMP9 using MCA-Pro-Leu-Gly-Leu-Dpa-Ala-Arg-NH2.AcOH as substrate preincubated for 10 mins measured by fluorescence analysis; outline: as §1
Chain of Matrix metalloproteinase-9 (P14780 whole entry): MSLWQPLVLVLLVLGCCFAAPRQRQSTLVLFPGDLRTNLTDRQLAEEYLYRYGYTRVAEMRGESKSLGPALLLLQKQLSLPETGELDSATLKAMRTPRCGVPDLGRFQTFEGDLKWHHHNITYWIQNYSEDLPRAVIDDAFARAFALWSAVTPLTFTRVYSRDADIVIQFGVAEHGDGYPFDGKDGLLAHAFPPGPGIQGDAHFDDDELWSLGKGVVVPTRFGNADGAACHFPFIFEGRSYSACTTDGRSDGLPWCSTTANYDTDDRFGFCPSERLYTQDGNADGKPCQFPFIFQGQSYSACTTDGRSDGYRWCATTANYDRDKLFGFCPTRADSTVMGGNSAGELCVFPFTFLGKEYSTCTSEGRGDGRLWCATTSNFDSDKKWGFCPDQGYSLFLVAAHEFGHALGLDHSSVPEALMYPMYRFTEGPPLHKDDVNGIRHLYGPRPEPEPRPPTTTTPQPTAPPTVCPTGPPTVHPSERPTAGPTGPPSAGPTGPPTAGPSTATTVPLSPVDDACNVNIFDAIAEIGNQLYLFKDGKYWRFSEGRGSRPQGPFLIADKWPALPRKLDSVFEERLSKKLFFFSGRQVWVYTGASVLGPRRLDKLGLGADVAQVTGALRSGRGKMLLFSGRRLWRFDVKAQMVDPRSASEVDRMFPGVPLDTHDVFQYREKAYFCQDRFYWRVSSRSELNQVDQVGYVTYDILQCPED

Rattus norvegicus [14] = assay: Toxicity in Sprague-Dawley rat assessed as joint irritation at 0.5 mg/kg, ia measured after 48 hrs; format: organism-based; set-up: dose 0.5 mg/kg; conditions: in vivo, other
[15] = molecular target: Disintegrin and metalloproteinase domain-containing protein 17 (Homo sapiens, UniProt P78536); assay: Inhibition of human recombinant TACE using MCA-Pro-Leu-Ala-Gln-Ala-Val-Dpa-Arg-Ser-Ser-Ser-Arg-NH2 as substrate preincubated for 10 mins measured by fluorescence analysis
Chain of Disintegrin and metalloproteinase domain-containing protein 17 (P78536 whole entry, the tested form may be a part): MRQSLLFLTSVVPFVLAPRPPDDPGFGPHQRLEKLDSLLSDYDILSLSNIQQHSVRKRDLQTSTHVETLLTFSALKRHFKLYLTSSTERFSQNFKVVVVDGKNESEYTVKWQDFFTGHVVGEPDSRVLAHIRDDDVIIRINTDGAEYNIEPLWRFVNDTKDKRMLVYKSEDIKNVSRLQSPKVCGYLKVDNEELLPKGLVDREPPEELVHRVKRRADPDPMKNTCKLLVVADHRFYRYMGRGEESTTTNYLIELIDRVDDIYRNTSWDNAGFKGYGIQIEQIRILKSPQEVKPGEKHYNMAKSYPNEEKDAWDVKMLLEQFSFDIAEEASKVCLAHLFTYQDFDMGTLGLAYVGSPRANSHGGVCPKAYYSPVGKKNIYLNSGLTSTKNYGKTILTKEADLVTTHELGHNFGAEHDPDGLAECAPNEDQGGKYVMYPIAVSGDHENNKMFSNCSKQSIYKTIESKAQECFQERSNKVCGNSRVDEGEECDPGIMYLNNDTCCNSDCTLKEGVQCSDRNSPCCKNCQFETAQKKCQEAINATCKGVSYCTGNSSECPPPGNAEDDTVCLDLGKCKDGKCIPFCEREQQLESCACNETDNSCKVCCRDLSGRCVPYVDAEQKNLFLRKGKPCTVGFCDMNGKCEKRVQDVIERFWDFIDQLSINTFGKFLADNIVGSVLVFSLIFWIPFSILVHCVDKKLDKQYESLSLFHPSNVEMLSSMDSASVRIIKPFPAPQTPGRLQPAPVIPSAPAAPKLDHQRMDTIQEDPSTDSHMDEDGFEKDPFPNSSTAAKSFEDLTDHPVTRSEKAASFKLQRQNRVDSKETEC
Outline: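 Recombinant human TACE was assayed with its fluorogenic peptide substrate in 25 mM Tris-HCl pH 9, 1.25 μM Zn(OAc)₂, 0.005% Brij-35. Enzyme was 1–10 nM and substrate 4–10 μM. Enzyme was preincubated 10 min with varying inhibitor concentrations, and IC50 came from at least duplicate runs.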

[16] = molecular target: 72 kDa type IV collagenase (Homo sapiens, UniProt P08253); assay: Inhibition of human recombinant MMP2 using MCA-Pro-Leu-Gly-Leu-Dpa-Ala-Arg-NH2.AcOH as substrate preincubated for 10 mins measured by fluorescence analysis; outline: as §1
Chain of 72 kDa type IV collagenase (P08253 whole entry): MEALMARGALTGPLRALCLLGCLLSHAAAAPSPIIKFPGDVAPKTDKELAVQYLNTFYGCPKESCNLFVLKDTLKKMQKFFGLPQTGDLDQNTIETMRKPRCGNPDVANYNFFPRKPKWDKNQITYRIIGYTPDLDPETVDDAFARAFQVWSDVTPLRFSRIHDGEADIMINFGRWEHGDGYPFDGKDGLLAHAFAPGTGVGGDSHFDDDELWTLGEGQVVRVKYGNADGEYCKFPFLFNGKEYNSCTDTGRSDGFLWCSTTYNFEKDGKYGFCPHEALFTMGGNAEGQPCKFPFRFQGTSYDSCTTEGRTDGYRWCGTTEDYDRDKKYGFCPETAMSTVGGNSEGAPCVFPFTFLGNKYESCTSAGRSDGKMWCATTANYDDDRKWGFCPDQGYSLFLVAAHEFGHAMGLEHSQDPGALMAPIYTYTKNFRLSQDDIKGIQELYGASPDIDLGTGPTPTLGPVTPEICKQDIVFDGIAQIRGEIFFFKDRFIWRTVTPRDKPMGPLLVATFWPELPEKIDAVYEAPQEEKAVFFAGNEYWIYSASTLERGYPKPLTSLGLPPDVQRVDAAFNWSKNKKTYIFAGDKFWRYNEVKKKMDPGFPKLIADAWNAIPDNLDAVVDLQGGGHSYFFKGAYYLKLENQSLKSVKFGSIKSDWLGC

Plasma [17] = assay: Drug uptake in Sprague-Dawley rat plasma at 100 mg/kg, ip measured after 8 weeks; format: ADME, organism-based; set-up: dose 100 mg/kg, route intraperitoneal; conditions: in vivo, 1344 h, BLD = below limit of detection
Plasma [18] = assay: Drug uptake in Sprague-Dawley rat plasma at 1 mg/kg, iv measured after 8 weeks; format: ADME, organism-based; set-up: dose 1 mg/kg, route intravenous; conditions: in vivo, 1344 h, BLD = below limit of detection
Stromelysin-1 = Stromelysin-1 (Homo sapiens, UniProt P08254); assay: Inhibition of human recombinant MMP3 using MCAArg-Pro-Lys-Pro-Val-Glu-Nva-Trp-Arg-Lys(DNP)-NH2 as substrate preincubated for 10 mins measured by fluorescence analysis
Chain of Stromelysin-1 (P08254 whole entry, the tested form may be a part): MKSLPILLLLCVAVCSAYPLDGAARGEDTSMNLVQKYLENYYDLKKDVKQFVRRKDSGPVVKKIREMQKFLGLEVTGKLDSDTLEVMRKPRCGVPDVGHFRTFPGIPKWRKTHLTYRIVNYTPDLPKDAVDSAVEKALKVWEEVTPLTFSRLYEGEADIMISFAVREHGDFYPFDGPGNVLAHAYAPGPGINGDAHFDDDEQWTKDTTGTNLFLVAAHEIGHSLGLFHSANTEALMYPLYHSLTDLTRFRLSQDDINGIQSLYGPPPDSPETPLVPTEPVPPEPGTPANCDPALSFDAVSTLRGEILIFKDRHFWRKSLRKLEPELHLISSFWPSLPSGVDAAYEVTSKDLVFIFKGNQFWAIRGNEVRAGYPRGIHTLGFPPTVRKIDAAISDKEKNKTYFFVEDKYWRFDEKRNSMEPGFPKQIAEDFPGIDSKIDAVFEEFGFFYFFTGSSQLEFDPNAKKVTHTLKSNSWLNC
Outline: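 Catalytic domain of recombinant human MMP-3 was assayed with NFF-3 fluorogenic substrate in 50 mM MES pH 6.0, 10 mM CaCl₂, 0.05% Brij-35. Enzyme was 1–10 nM and substrate 4–10 μM. Enzyme was preincubated 10 min with varying inhibitor concentrations, and IC50 came from at least duplicate runs.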

[19] = Drug uptake in Sprague-Dawley rat synovial lavage at 0.5 mg/joint measured on day 56; format: ADME; conditions: in vivo, other, BLD = below limit of detection
Cartilage tissue = assay: Inhibition of collagen degradation in bovine articular cartilage assessed as inhibition of interlukein-1alpha/oncostatin M-induced C1,C2 release measured after 11 days by ELISA; format: functional, tissue-based; conditions: Bos taurus
Outline: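 Freshly isolated bovine articular cartilage pieces (~3 mm²) were stimulated with 5 ng/mL IL-1α plus 50 ng/mL OSM, with or without compound, for 11 days. Medium was refreshed twice weekly. Collagen degradation products in the conditioned medium were quantified by C1,2C ELISA.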

Rattus norvegicus [20] = species: Rattus norvegicus; assay: Chondroprotective activity in Sprague-Dawley rat cartilage assessed as inhibition of MMP13-mediated C1,C2 release at 0.5 mg/joint, ia measured on day 21 by ELISA; format: functional; outline: as §2
Rattus norvegicus [21] = species: Rattus norvegicus; assay: Chondroprotective activity in Sprague-Dawley rat cartilage assessed as inhibition of MMP13-mediated C1,C2 release at 0.5 mg/joint, ia measured after 24 hrs by ELISA; format: functional; outline: as §2
Plasma [22] = assay: Drug uptake in Sprague-Dawley rat plasma at 100 mg/kg, po measured after 8 weeks; format: ADME, organism-based; set-up: dose 100 mg/kg, route oral; conditions: in vivo, 1344 h, BLD = below limit of detection
[23] = Drug uptake in Sprague-Dawley rat cartilage at 0.5 mg/joint measured on day 56; format: ADME, tissue-based, Cartilage tissue; conditions: read-out: Drug uptake
[24] = Drug uptake in Sprague-Dawley rat synovial lavage at 0.5 mg/joint measured after 21 days; format: ADME; conditions: read-out: Drug uptake
Rattus norvegicus [25] = species: Rattus norvegicus; assay: Chondroprotective activity in Sprague-Dawley rat cartilage assessed as inhibition of MMP13-mediated C1,C2 release at 0.5 mg/joint, ia measured on day 14 by ELISA; format: functional; outline: as §2
Rattus norvegicus [26] = assay: Toxicity in Sprague-Dawley rat assessed as adverse effects at 0.5 mg/kg, ia measured after 48 hrs; format: organism-based; set-up: dose 0.5 mg/kg; conditions: in vivo, other
Rattus norvegicus [27] = species: Rattus norvegicus; assay: Toxicity in Sprague-Dawley rat assessed as impaired use of limbs at 0.5 mg/joint measured on day 56; format: organism-based; conditions: in vivo, other

IC50 (Matrilysin): > 20 µM
IC50 [1]: > 20 µM
Cp (Plasma [2]): BLD
IC50 (Interstitial collagenase): > 20 µM
remaining at 1 h [4]: 95%
IC50 (Collagenase 3): 0.03 nM
IC50 [5]: 2400 nM
remaining at 1 h [6]: 96%
concentration at 504 h [9]: 4.09 µM
IC50 (Neutrophil collagenase): 3.2 µM
Cp (Plasma [10]): BLD
IC50 [11]: 655 nM
IC50 [13]: > 20 µM
IC50 [15]: > 20 µM
IC50 [16]: > 20 µM
Cp (Plasma [17]): BLD
Cp (Plasma [18]): BLD
IC50 (Stromelysin-1): 8.2 µM
Drug uptake [19]: BLD
IC50 (Cartilage tissue; 264 h): 20 nM
Cp (Plasma [22]): BLD
concentration at 56 days [23]: ≥ 2000 nM
concentration at 504 h [24]: 300 nM
Structure (SMILES): Cc1c(C(=O)O)ccc2c1CC[C@@H]2NC(=O)c1cc(C(=O)NCc2ccc3c(c2)NC(=O)CO3)nc2ccnn12
inhibition (INH) (Rattus norvegicus [3]): 100%
Activity (Rattus norvegicus [7]): Non-toxic
Activity (Rattus norvegicus [8]): Non-toxic
Activity (Rattus norvegicus [12]): Non-toxic
Activity (Rattus norvegicus [14]): Non-toxic
inhibition (Cartilage tissue): Dose-dependent effect
inhibition (INH) (Rattus norvegicus [20]): 100%
inhibition (INH) (Rattus norvegicus [21]): 100%
inhibition (INH) (Rattus norvegicus [25]): 100%
Activity (Rattus norvegicus [26]): Non-toxic
Activity (Rattus norvegicus [27]): Non-toxic

Source: ChEMBL document CHEMBL2046313, “Discovery and evaluation of a non-Zn chelating, selective matrix metalloproteinase 13 (MMP-13) inhibitor for potential intra-articular treatment of osteoarthritis” (J Med Chem, 2012)
